Laboratory results published in ChEMBL document CHEMBL1143062, “Identification of natural-product-derived inhibitors of 5-lipoxygenase activity by ligand-based virtual screening” (J Med Chem, 2007).

Experiments:
[1] = target: T1, Polyunsaturated fatty acid 5-lipoxygenase (Homo sapiens) (UniProt P09917); experiment: Inhibition of partially purified human 5-LO expressed in Escherichia coli assessed as remaining 5-LO activity at 1 uM; values are per cent of control
T1 sequence (whole entry): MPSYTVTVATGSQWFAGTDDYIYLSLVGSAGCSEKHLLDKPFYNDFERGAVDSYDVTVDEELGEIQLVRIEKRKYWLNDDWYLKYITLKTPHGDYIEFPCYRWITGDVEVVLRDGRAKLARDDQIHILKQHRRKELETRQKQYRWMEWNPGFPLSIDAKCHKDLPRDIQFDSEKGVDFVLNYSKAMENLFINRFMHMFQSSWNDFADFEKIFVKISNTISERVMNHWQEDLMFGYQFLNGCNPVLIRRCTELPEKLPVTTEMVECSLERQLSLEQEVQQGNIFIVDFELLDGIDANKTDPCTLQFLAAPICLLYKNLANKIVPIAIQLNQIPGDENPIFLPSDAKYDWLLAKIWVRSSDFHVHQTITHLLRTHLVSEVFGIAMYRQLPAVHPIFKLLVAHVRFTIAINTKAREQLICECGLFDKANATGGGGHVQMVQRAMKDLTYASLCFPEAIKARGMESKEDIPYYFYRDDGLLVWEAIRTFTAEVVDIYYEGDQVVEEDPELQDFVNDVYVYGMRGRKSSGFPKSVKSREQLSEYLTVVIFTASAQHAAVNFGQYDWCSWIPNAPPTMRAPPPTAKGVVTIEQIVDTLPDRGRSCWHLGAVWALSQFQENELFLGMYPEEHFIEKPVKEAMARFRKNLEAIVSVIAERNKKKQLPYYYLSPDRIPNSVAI

[2] = target: T2, Polyunsaturated fatty acid 5-lipoxygenase (Homo sapiens, UniProt P09917); experiment: Inhibition of partially purified human 5-LO expressed in Escherichia coli
T2 sequence (P09917 whole entry): T1 sequence (whole entry)
Method in brief: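 Recombinant 5-LO from E. coli MV1190 (pT3-5LO, expressed at 27 °C), partially purified by ammonium sulfate precipitation and ATP-agarose chromatography of the S100 fraction. 0.5 µg protein in PBS pH 7.4 with 1 mM EDTA and 1 mM ATP, compound 5-10 min at 4 °C. Started with 2 mM CaCl2 and 20 µM arachidonic acid, 10 min at 37 °C, methanol stop. HPLC product analysis as remaining activity; n ≥ 3, mean ± SEM.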

[3] = target: T1, Polyunsaturated fatty acid 5-lipoxygenase (Homo sapiens); experiment: Inhibition of partially purified human 5-LO expressed in Escherichia coli assessed as remaining 5-LO activity at 10 uM; values are per cent of control
[4] = target: T2, Polyunsaturated fatty acid 5-lipoxygenase; experiment: Inhibition of 5-LO activity in ionophore A23187 and arachidonic-stimulated human intact PMNL; type: functional
Method in brief: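 Freshly isolated human PMNL from healthy-donor leukocyte concentrates (dextran sedimentation, Nycoprep, hypotonic erythrocyte lysis), 5 × 10^6 cells/mL in PBS pH 7.4 with 1 mg/mL glucose and 1 mM CaCl2. 5-LO products analysed by HPLC; n ≥ 3, mean ± SEM.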

| residual activity [1] [%] | IC50 [2] [µM] | residual activity [3] [%] | IC50 [4] [µM] | Structure (SMILES) |
| --- | --- | --- | --- | --- |
| 64 | > 10 | 64 | 8 | COc1cc(C)c2c(c1C)CC(C(C)C(=O)NCc1cccs1)CC2 (stereo unspecified) |
| 73 |  | 56 |  | COc1cc(C)c2c(c1C)CC(C(C)C(=O)Nc1nccs1)CC2 (stereo unspecified) |
|  | 6 |  | 0.9 | CCCOc1cc(C)c2c(c1C)CC(C(C)C(=O)Nc1ccccn1)CC2 (stereo unspecified) |
| 47 | 0.9 | 41 | > 10 | COc1cc(C)c2c(c1C)CC(C(C)C(=O)NCc1ccco1)CC2 (stereo unspecified) |
| 56 |  | 73 |  | Cc1cc(OCCN(C)C)c(C)c2c1CCC(C(C)C(=O)Nc1ccccn1)C2 (stereo unspecified) |
| 50 | 1 | 36 | 0.8 | CCCOc1cc(C)c2c(c1C)CC(C(C)C(=O)Nc1nccs1)CC2 (stereo unspecified) |
|  | 3 |  | 8 | CCCOc1cc(C)c2c(c1C)CC(C(C)C(=O)NCc1cccs1)CC2 (stereo unspecified) |
| 54 | 0.8 | 42 | 5 | COc1cc(C)c2c(c1C)CC(C(C)C(=O)Nc1ccccn1)CC2 (stereo unspecified) |
|  | 0.8 |  | 1 | CCCOc1cc(C)c2c(c1C)CC(C(C)C(=O)Nc1ncc(C)s1)CC2 (stereo unspecified) |
| 74 |  | 62 |  | Cc1cc(OCCN2CCOCC2)c(C)c2c1CCC(C(C)C(=O)Nc1nccs1)C2 (stereo unspecified) |
| 55 | 1 | 65 | > 10 | Cc1cc(OCCN(C)C)c(C)c2c1CCC(C(C)C(=O)Nc1nccs1)C2 (stereo unspecified) |

Second part, the compound before the results:

| Structure (SMILES) | residual activity [1] [%] | IC50 [2] [µM] | residual activity [3] [%] | IC50 [4] [µM] |
| --- | --- | --- | --- | --- |
| CC1C(=O)OC2C1CCC1(C)Cc3sc(NC(=O)Nc4ccc(F)cc4F)nc3C(C)C21 (stereo unspecified) | 46 | 0.6 | 52 | 7 |
| COc1ccc(C(=O)Nc2nc3c(s2)CC2(C)CCC4C(C)C(=O)OC4C2C3C)cc1 (stereo unspecified) | 57 | > 10 | 78 | 6 |
| CC1C(=O)OC2C1CCC1(C)Cc3sc(NC(=O)c4ccc5c(c4)OCO5)nc3C(C)C21 (stereo unspecified) | 67 | > 10 | 96 | 2 |
| CSc1cccc(NC(=O)Nc2nc3c(s2)CC2(C)CCC4C(C)C(=O)OC4C2C3C)c1 (stereo unspecified) | 55 | 1 | 67 | 4 |
| CC1C(=O)OC2C1CCC1(C)Cc3sc(NC(=O)C4CCCC4)nc3C(C)C21 (stereo unspecified) | 66 | 10 | 52 | 8 |
| CC1C(=O)OC2C1CCC1(C)Cc3sc(NC(=O)NCc4ccccc4)nc3C(C)C21 (stereo unspecified) | 78 | > 10 | 54 | 3 |
| COc1cc(C(=O)Nc2nc3c(s2)C[C@]2(C)CC[C@@H]4[C@H](OC(=O)[C@H]4C)[C@H]2[C@@H]3C)cc(OC)c1OC | 65 | > 10 | 60 | 0.9 |
| COc1cc(C)c2c(c1C)CC(C(C)C(=O)NC(C)(C)C)CC2 (stereo unspecified) | 55 | 4 | 42 | > 10 |
| Cc1nnsc1C(=O)Nc1nc2c(s1)CC1(C)CCC3C(C)C(=O)OC3C1C2C (stereo unspecified) | 87 | > 10 | 88 | 10 |
| COc1ccccc1CC(=O)Nc1nc2c(s1)CC1(C)CCC3C(C)C(=O)OC3C1C2C (stereo unspecified) | 87 | > 10 | 86 | 4 |
| COCCOc1cc(C)c2c(c1C)CC(C(C)C(=O)NC1CCCC1)CC2 (stereo unspecified) | 67 | > 10 | 56 | > 10 |
